From ChEMBL document CHEMBL1287735, “Synthesis of new acylsulfamoyl benzoxaboroles as potent inhibitors of HCV NS3 protease” (Bioorg Med Chem Lett, 2010)

What was measured:
[1] = Inhibition of HCV genotype 1 a NS3/4A protease by FRET assay; design: species or system Hepatitis C virus subtype 1a
Rattus norvegicus [2] = experiment: Metabolic absorption in Sprague-Dawley rat at 5 mg/kg, po; type: ADME, organism-based; design: dose 5 mg/kg, route oral; settings: in vivo
Summary of the method: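 Rats (n = 3 per route) were dosed orally at 5 mg/kg and intravenously at 1 mg/kg. Value calculated from portal vein drug concentrations after oral dosing relative to those after IV dosing. Limit of detection 0.5 ng/mL.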

Rattus norvegicus [3] = experiment: (§1) AUC (0 to infinity) in Sprague-Dawley rat at 5 mg/kg, po; type: ADME, organism-based, Plasma; design: time infinity, dose 5 mg/kg, route oral; settings: in vivo, BLD = below limit of detection
Summary of the method: (§2)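 Rats (n = 3 per route) received compound orally at 5 mg/kg or intravenously at 1 mg/kg. Plasma drug levels were measured with a limit of detection of 0.5 ng/mL, and no PK data were generated for samples below it.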

Hepatitis C virus [4] = experiment: Antiviral activity against HCV genotype 1b transfected in human hepatoma cell assessed as inhibition of viral replication; type: functional, organism-based, Hepacivirus hominis
Rattus norvegicus [5] = experiment: (§3) Oral bioavailability in Sprague-Dawley rat at 5 mg/kg; type: ADME, organism-based; settings: in vivo, BLD = below limit of detection
Summary of the method: (§4)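 Dosing was oral at 5 mg/kg and IV at 1 mg/kg (n = 3 each). Bioavailability was calculated from jugular vein drug concentrations after oral administration relative to IV administration. Limit of detection 0.5 ng/mL.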

[6] = Clearance in Sprague-Dawley rat at 1 mg/kg, iv; type: ADME, organism-based; design: dose 1 mg/kg, route intravenous; settings: in vivo; summary of the method: as §2
Hepatitis C virus [7] = experiment: Antiviral activity against HCV genotype 1a transfected in human hepatoma cell assessed as inhibition of viral replication; type: functional, organism-based, Hepacivirus hominis; settings: subtype 1a
[8] = as §1; type: ADME, organism-based, Plasma; design: time infinity, dose 5 mg/kg, route oral; settings: Sprague-Dawley, plasma; summary of the method: as §2
[9] = as §3; type: ADME, organism-based; settings: Sprague-Dawley, in vivo; summary of the method: as §4

SMILES	IC50 [1] [nM]	Activity (Rattus norvegicus [2]; BLD = below limit of detection)	AUC (Rattus norvegicus [3])	EC50 (Hepatitis C virus [4]) [nM]	F (Rattus norvegicus [5])	clearance [6] [mL/min/kg]	EC50 (Hepatitis C virus [7]) [nM]	Activity (Rattus norvegicus [2]) [%]	AUC(0-inf) [8] [ng·h/mL]	bioavailability [9] [%]
O=C(N[C@H]1CCCCC/C=C\[C@@H]2C[C@@]2(C(=O)NS(=O)(=O)c2ccc3c(c2)B(O)OC3)NC(=O)[C@@H]2C[C@@H](OC(=O)N3Cc4cccc(F)c4C3)CN2C1=O)OC1CCCC1	0.8	BLD	BLD	8	BLD	111	66	–	–	–
C=C[C@@H]1C[C@]1(NC(=O)[C@@H]1C[C@@H]2CN1C(=O)[C@H](C(C)(C)C)NC(=O)OCC(C)(C)CCCCc1cccc3c1CN(C3)C(=O)O2)C(=O)NS(=O)(=O)c1ccc2c(c1)B(O)OC2	0.4	–	–	20	–	–	78	–	–	–
C=C[C@@H]1C[C@]1(NC(=O)[C@@H]1C[C@@H]2CN1C(=O)[C@H](C(C)(C)C)NC(=O)OCC(C)(C)CCCCc1cccc3c1CN(C3)C(=O)O2)C(=O)NS(=O)(=O)c1ccc2c(c1)COB2O	0.6	–	–	15	–	–	66	–	–	–
O=C(N[C@H]1CCCCC/C=C\[C@@H]2C[C@@]2(C(=O)NS(=O)(=O)c2ccc3c(c2)COB3O)NC(=O)[C@@H]2C[C@@H](OC(=O)N3Cc4cccc(F)c4C3)CN2C1=O)OC1CCCC1	0.8	–	–	12	–	–	70	–	–	–

Further lines, results first:

IC50 [1] [nM]	Activity (Rattus norvegicus [2]; BLD = below limit of detection)	AUC (Rattus norvegicus [3])	EC50 (Hepatitis C virus [4]) [nM]	F (Rattus norvegicus [5])	clearance [6] [mL/min/kg]	EC50 (Hepatitis C virus [7]) [nM]	Activity (Rattus norvegicus [2]) [%]	AUC(0-inf) [8] [ng·h/mL]	bioavailability [9] [%]	SMILES
0.4	–	–	1.1	–	10.7	1	17.4	1750	20	CC(C)(C)OC(=O)N[C@H]1CCCCC/C=C\[C@@H]2C[C@@]2(C(=O)NS(=O)(=O)C2CC2)NC(=O)[C@@H]2C[C@@H](OC(=O)N3Cc4cccc(F)c4C3)CN2C1=O [DANOPREVIR]
0.3	–	–	12	–	82	52	1.6	14	1.2	C=C[C@@H]1C[C@]1(NC(=O)[C@@H]1C[C@@H]2CN1C(=O)[C@H](C(C)(C)C)NC(=O)OCC(C)(C)CCCCc1cccc3c1CN(C3)C(=O)O2)C(=O)NS(=O)(=O)c1cccc2c1COB2O
